Source: ChEMBL document CHEMBL1153140, “Piperidyl amides as novel, potent and orally active mGlu5 receptor antagonists with anxiolytic-like activity” (Bioorg Med Chem Lett, 2010)
Values after ≈ are worked out from the molar mass of the structure shown. Active and inactive are the calls of the source. The rule behind the calls is not given here.

Columns and labels:
[1] = target: T1, Metabotropic glutamate receptor 5 (Homo sapiens, UniProt P41594); assay: Antagonist activity at human mGluR5 assessed as inhibition of glutamate-induced elevation of intracellular calcium concentration; format: functional, cell-based
[2] = Intrinsic clearance in human liver microsomes; format: ADME, Microsome
[3] = Intrinsic clearance in rat liver microsomes; format: ADME, Microsome
[4] = Aqueous solubility at pH 6.8; format: physicochemical
How it was run: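 Solubility measured at pH 6.8 by a dissolution template potentiometric titration approach, expressed in mg/L.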

[5] = target: T1, Metabotropic glutamate receptor 5; assay: Antagonist activity at human mGluR5 assessed as inhibition of quisqualate-induced intracellular inositol phosphate accumulation; format: functional, cell-based
[6] = AUC in Sprague-Dawley rat at 30 umol/kg, po; format: ADME, organism-based; settings: plasma
How it was run: (§1)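 Sprague-Dawley rats (n = 3/group) dosed orally once at 30 µmol/kg. Plasma Cmax, Tmax and AUC determined.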

Brain = assay: Drug level in rat brain at 2 mg/kg; format: ADME, organism-based; design: dose 2 mg/kg; settings: in vivo
How it was run: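 In a fear-potentiated startle run at 0.08–30 mg/kg po, rats were sacrificed immediately after testing. Brains were removed and drug concentration measured by HPLC, reported as mean ± SEM per dose group.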

[7] = target: Metabotropic glutamate receptor 7 (Homo sapiens, UniProt Q14831); assay: Inhibition of human mGluR7
[8] = target: Metabotropic glutamate receptor 5 (Rattus norvegicus, UniProt P31424); assay: Displacement of [3H]ABP688 from mGluR5 in rat brain cortex; format: tissue-based
[9] = target: T1, Metabotropic glutamate receptor 5; assay: Displacement of [3H]ABP688 from human recombinant mGluR5 expressed in CHO cells; format: cell-based
[10] = Mean retention time in Sprague-Dawley rat at 10 umol/kg, iv; format: ADME, organism-based; settings: in vivo
How it was run: (§2)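 Single iv bolus of 10 µmol/kg in Sprague-Dawley rats, n = 3 per group. Plasma concentration-time profile analysed for AUC, clearance, first and second elimination half-lives, MRT and Vss. Brain/plasma AUC ratio also determined.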

Rattus norvegicus [11] = assay: Anxiolytic-like activity in water-deprived rat assessed as increase in electrical shock-stimulated lick at 3 mg/kg, po administered 1 hr before test by Vogel conflict test; format: functional, organism-based; design: dose 3 mg/kg
[12] = Tmax in Sprague-Dawley rat at 30 umol/kg, po; format: ADME, organism-based; settings: in vivo; how it was run: as §1
[13] = Second elimination Half life in Sprague-Dawley rat at 10 umol/kg, iv; format: ADME, organism-based; settings: in vivo, read-out: beta t1/2 (converted); how it was run: as §2
Glutamate NMDA receptor = assay: Displacement of radioligand from glutamate and glycine binding site of NMDA receptor in rat brain membrane; format: cell membranes
How it was run: (§3)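 Radioligand displacement in rat brain membranes: AMPA (glutamate site), kainate (glutamate site) and NMDA (glutamate and glycine sites).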

[14] = target: Metabotropic glutamate receptor 1 (Homo sapiens, UniProt Q13255); assay: Inhibition of human mGluR1
[15] = Cmax in Sprague-Dawley rat at 30 umol/kg, po; format: ADME, organism-based; design: dose 30 umol/kg, route oral; settings: in vivo; how it was run: as §1
[16] = target: Metabotropic glutamate receptor 2 (Homo sapiens, UniProt Q14416); assay: Inhibition of human mGluR2
[17] = First elimination Half life in Sprague-Dawley rat at 10 umol/kg, iv; format: ADME, organism-based; settings: in vivo, read-out: beta t1/2 (converted); how it was run: as §2
[18] = AUC in Sprague-Dawley rat at 10 umol/kg, iv; format: ADME, organism-based; settings: plasma; how it was run: as §2
[19] = Oral bioavailability in Sprague-Dawley rat at 30 umol/kg; format: ADME, organism-based; settings: in vivo; how it was run: as §1
[20] = Clearance in Sprague-Dawley rat at 10 umol/kg, iv; format: ADME, organism-based; settings: in vivo; how it was run: as §2
[21] = Displacement of radioligand from glutamate binding site of kinate receptor in rat brain membrane; format: cell membranes; how it was run: as §3
Rattus norvegicus [22] = species on record: Rattus norvegicus; assay: Anxiolytic-like activity in rat assessed as reduction in electric foot shock-induced fear-potentiation startle; format: functional, organism-based
How it was run: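 Rats fear-conditioned by 20 pairings of light (5 s) with footshock (0.5 mA, 0.5 s) on two successive days. On day 3, oral dosing (3–30 mg/kg, n = 10/group). 1 h later, startle to a noise burst measured with and without light, 12 presentations each; FPS taken as the difference. Multifactorial ANOVA with Dunnett post-hoc.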

Mus musculus = assay: Anxiolytic-like activity in mouse assessed as reduction of stress-induced hyperthermia at 3 to 10 mg/kg, po; format: functional, organism-based
[23] = Volume of distribution at steady state in Sprague-Dawley rat at 10 umol/kg, iv; format: ADME, organism-based; settings: in vivo, read-out: Vdss; how it was run: as §2
Rattus norvegicus [24] = assay: Anxiolytic-like activity in water-deprived rat assessed as increase in electrical shock-stimulated lick at 10 to 30 mg/kg, po administered 1 hr before test by Vogel conflict test; format: functional, organism-based
[25] = Displacement of radioligand from glutamate binding site of AMPA receptor in rat brain membrane; format: cell membranes; how it was run: as §3
[26] = Ratio of drug level in brain to plasma in Sprague-Dawley rat at 30 umol/kg, po; format: ADME
How it was run: (§4)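 Single-dose pharmacokinetic study in Sprague-Dawley rats, n = 3 per group, given one oral or one iv bolus dose. Drug concentrations were followed over time in plasma and brain. The ratio is the brain AUC divided by the plasma AUC.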

[27] = Ratio of drug level in brain to plasma in Sprague-Dawley rat at 10 umol/kg, iv; format: ADME; how it was run: as §4

T1 sequence (P41594 whole entry): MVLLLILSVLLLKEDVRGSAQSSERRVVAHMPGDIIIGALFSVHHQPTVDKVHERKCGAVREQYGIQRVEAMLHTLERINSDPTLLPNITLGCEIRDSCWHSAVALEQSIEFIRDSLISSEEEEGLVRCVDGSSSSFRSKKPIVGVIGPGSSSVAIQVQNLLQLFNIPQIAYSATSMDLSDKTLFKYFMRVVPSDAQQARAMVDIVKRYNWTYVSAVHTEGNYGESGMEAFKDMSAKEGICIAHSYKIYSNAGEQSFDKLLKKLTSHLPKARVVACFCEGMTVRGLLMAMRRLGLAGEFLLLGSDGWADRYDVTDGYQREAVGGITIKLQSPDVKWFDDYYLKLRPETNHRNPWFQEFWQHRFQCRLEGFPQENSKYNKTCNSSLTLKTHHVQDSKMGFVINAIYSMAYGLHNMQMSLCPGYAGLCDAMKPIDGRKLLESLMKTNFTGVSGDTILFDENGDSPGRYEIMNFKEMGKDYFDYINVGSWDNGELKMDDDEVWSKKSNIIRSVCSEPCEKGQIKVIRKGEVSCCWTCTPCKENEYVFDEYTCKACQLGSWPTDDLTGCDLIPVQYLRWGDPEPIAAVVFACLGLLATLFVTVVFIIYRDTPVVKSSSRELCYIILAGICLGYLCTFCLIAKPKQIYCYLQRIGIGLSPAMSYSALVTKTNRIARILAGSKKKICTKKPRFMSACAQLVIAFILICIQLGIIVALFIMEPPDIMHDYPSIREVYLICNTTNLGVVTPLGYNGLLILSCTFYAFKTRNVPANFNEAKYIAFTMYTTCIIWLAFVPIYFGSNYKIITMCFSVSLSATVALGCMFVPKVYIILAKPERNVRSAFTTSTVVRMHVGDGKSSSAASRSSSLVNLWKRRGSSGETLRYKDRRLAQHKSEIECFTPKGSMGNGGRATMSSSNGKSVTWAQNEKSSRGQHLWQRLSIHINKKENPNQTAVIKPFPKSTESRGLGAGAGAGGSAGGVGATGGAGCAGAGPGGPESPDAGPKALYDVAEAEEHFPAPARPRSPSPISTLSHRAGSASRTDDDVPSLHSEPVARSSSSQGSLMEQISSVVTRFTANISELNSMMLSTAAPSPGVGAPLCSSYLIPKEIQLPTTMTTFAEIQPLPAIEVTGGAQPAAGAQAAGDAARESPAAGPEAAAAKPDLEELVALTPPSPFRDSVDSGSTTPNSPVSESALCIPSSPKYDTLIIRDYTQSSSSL
Metabotropic glutamate receptor 7, sequence (Q14831 whole entry): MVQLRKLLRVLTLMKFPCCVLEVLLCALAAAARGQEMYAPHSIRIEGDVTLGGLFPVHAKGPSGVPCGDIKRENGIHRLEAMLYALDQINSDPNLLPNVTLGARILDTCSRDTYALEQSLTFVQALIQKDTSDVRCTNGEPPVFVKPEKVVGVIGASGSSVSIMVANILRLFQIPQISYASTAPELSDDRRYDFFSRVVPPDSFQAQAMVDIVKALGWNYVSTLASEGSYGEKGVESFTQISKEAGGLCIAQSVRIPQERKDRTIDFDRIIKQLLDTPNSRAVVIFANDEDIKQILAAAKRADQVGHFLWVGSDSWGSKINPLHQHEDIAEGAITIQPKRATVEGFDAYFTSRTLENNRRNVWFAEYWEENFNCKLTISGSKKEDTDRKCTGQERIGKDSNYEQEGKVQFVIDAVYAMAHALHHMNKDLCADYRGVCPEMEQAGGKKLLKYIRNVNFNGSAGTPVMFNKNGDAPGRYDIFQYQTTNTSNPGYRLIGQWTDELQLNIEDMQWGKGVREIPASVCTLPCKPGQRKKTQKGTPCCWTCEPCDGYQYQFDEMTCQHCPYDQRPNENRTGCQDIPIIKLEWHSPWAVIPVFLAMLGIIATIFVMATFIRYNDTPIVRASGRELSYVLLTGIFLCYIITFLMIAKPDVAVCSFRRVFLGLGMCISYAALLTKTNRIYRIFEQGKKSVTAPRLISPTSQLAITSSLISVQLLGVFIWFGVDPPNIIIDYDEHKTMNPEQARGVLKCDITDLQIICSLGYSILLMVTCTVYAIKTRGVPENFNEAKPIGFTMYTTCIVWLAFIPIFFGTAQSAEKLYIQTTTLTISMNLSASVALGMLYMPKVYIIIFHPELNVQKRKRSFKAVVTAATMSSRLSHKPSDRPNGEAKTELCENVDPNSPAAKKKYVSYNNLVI
Metabotropic glutamate receptor 1, sequence (Q13255 whole entry): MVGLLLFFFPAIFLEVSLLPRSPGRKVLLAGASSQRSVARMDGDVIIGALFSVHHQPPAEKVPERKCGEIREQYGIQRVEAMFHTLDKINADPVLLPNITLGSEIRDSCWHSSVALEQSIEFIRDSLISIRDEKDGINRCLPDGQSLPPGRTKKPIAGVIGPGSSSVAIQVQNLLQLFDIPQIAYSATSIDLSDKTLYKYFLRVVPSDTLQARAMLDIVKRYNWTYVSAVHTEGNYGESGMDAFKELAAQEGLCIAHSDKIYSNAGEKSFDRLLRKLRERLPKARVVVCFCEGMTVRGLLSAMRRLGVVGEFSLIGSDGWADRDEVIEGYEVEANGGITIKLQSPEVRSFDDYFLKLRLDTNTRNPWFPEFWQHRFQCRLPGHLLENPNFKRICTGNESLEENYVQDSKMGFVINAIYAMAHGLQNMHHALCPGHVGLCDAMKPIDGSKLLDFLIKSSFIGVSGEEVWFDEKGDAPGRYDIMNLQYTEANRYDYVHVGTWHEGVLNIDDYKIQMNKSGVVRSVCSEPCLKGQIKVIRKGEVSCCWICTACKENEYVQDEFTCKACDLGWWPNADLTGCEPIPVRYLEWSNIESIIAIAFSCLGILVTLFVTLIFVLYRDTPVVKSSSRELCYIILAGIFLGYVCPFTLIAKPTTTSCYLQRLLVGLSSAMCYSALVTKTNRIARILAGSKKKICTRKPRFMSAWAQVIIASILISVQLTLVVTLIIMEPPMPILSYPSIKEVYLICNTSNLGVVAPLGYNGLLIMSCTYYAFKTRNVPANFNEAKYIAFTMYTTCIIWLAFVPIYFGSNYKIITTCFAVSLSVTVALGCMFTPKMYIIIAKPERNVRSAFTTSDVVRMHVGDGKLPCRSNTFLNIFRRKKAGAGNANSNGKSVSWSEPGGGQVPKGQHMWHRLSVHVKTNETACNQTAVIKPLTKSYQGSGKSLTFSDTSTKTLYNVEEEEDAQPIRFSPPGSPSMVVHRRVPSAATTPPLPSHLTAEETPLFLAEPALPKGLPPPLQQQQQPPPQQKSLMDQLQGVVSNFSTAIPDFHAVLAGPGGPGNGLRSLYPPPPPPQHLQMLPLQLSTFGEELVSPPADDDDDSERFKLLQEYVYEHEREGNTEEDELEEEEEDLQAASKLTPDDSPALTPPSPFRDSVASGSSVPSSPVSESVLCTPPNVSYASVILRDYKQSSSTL
Metabotropic glutamate receptor 2, sequence (Q14416 whole entry): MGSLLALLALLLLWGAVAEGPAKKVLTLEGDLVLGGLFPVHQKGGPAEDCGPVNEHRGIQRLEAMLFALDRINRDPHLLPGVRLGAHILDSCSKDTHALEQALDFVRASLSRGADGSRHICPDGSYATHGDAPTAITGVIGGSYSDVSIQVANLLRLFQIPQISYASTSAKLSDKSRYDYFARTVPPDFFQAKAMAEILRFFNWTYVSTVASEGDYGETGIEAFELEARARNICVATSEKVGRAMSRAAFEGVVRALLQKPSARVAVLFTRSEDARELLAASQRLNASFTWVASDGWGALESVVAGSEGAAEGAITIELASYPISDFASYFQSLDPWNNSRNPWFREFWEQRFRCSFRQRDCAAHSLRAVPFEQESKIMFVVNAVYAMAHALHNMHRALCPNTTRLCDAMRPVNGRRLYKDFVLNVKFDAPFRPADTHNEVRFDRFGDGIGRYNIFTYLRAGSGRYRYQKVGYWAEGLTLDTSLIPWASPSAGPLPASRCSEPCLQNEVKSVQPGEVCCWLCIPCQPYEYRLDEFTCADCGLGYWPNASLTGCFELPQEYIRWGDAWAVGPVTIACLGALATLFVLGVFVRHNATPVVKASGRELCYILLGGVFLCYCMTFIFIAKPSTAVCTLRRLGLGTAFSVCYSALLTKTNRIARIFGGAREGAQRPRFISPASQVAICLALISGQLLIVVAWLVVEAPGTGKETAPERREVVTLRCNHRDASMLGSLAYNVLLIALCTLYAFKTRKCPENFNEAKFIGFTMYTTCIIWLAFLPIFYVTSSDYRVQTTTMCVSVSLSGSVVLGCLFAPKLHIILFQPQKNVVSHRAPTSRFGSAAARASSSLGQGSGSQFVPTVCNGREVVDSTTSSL

CC1CCCN(C(=O)c2cnc(Nc3ccc(Cl)cc3)c(Cl)c2)C1 (configuration not stated)
IC50 [1]: 95 nM

CC1CCCN(C(=O)c2ccc(Nc3ccc(Cl)cc3)nc2)C1 (racemic)
IC50 [1]: 530 nM

O=C(c1ccc(NC2CCCCC2)nc1)N1CCCCC1
IC50 [1]: > 10000 nM

O=C(c1ccc(Nc2ccc(F)cc2)nc1)N1CCCCC1
IC50 [1]: 2300 nM

CC1CCCN(C(=O)c2cnc(Nc3ccc(Cl)cc3)nc2)C1 (configuration not stated)
IC50 [1]: 980 nM

COc1ccc(Nc2ccc(C(=O)N3CCCCC3)cn2)cc1
IC50 [1]: 1800 nM

Cc1ccc(Nc2ccc(C(=O)N3CCCCC3)cn2)cc1
IC50 [1]: 2300 nM

COc1cc(C(=O)N2CCCCC2)cnc1Nc1ccc(Cl)cc1
IC50 [1]: 2100 nM

Cc1ccc(Nc2ncc(C(=O)N3CCCC(C)C3)cc2Cl)cn1 (racemic)
microsomal CLint [2]: 60 µL/min/mg
microsomal CLint [3]: 38 µL/min/mg

CC[C@H]1CCCCN1C(=O)c1cnc(Nc2ccc(C)nc2)c(Cl)c1
microsomal CLint [2]: 216 µL/min/mg
solubility [4]: 56 µg/mL (≈ 156 µM)
IC50 [1]: 390 nM
IC50 [5]: 360 nM
microsomal CLint [3]: 190 µL/min/mg

CCC1CCCCN1C(=O)c1cnc(Nc2ccc(C)nc2)c(Cl)c1 (racemic)
microsomal CLint [2]: 138 µL/min/mg
solubility [4]: 122 µg/mL (≈ 340 µM)
IC50 [1]: 110 nM
IC50 [5]: 90 nM
microsomal CLint [3]: 220 µL/min/mg

O=C(c1cnc(Nc2ccc(Cl)cc2)cn1)N1CCCCC1
IC50 [1]: > 10000 nM

CC[C@@H]1CCCCN1C(=O)c1cnc(Nc2ccc(C)nc2)c(Cl)c1
AUC [6]: 7.23 µM·h
microsomal CLint [2]: 89 µL/min/mg
Drug uptake (Brain): 127 pmol/g
IC50 [7]: > 10000 nM
Ki [8]: 30 nM
Ki [9]: 38 nM
MRT [10]: 54 min
Activity (Rattus norvegicus [11]): inactive
Tmax [12]: 15 min
half-life [13]: 54 min
IC50 (Glutamate NMDA receptor): > 10000 nM
IC50 [14]: > 10000 nM
Cmax [15]: 1230 nM
solubility [4]: 58 µg/mL (≈ 162 µM)
IC50 [16]: > 10000 nM
half-life [17]: 18 min
AUC [18]: 4.48 µM·h
bioavailability [19]: 54%
IC50 [1]: 32 nM
clearance [20]: 37.2 mL/min/kg
IC50 [21]: > 10000 nM
Activity (Rattus norvegicus [22]): Dose-dependent effect
Activity (Mus musculus): Active
IC50 [5]: 36 nM
Vd [23]: 2 L/kg
microsomal CLint [3]: 87 µL/min/mg
Activity (Rattus norvegicus [24]): Active
IC50 [25]: > 10000 nM
Kp [26]: 1.3
Kp [27]: 1.36

O=C(c1ccc(Nc2ccc(Cl)cc2)nc1)N1CCCCCC1
IC50 [1]: 250 nM

CC[C@@H]1CCCN(C(=O)c2cnc(Nc3ccc(C)nc3)c(Cl)c2)C1
microsomal CLint [2]: 322 µL/min/mg
solubility [4]: 95 µg/mL (≈ 265 µM)
microsomal CLint [3]: 643 µL/min/mg

Cc1ccc(Nc2ncc(C(=O)N3CCCCC3)cc2Cl)cn1
microsomal CLint [2]: 33 µL/min/mg
solubility [4]: 150 µg/mL (≈ 453 µM)
microsomal CLint [3]: 48 µL/min/mg

CCCCC1CCCCN1C(=O)c1cnc(Nc2ccc(C)nc2)c(Cl)c1 (racemic)
microsomal CLint [2]: 227 µL/min/mg
solubility [4]: < 3 µg/mL
IC50 [1]: 136 nM
IC50 [5]: 5 nM
microsomal CLint [3]: 637 µL/min/mg

CN(c1ccc(Cl)cc1)c1ccc(C(=O)N2CCCCC2)cn1
IC50 [1]: > 10000 nM

CC1CCCN(C(=O)c2ccc(Oc3ccc(Cl)cc3)nc2)C1 (configuration not stated)
IC50 [1]: > 10000 nM

O=C(c1ccc(Nc2cccc(Cl)c2)nc1)N1CCCCC1
IC50 [1]: > 10000 nM

O=C(c1ccc(Nc2ccc(Cl)c(Cl)c2)nc1)N1CCCCC1
IC50 [1]: > 10000 nM
